This passage reports IC50 and inhibition results from ChEMBL document CHEMBL3414501, “New platelet aggregation inhibitors based on pyridazinone moiety” (Eur J Med Chem, 2015).

Active and inactive are the calls of the source. No cut-off for these calls is given here.

What all share (format): functional, cell-based
Experiment [1] is described as follows: Antiplatelet activity in human platelet assessed as inhibition of collagen-induced platelet aggregation incubated for 5 mins prior to collagen challenge measured over 5 mins by turbidimetric method. The essentials: (§1)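 Washed human platelets from buffy coat, resuspended in Tyrode-HEPES pH 7.4 with 2 mM CaCl2. Compound in DMSO preincubated with platelets, then collagen (2-4 μg/mL), CRP, thrombin, U-46619 or ionomycin added. Light transmission followed over 5 min in a dual-channel aggregometer (Born turbidimetry); aggregation taken as maximal transmission change. Non-collagen agonists tested at 20 μM compound; at least four experiments in duplicate.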

In experiment [2] the test system is Platelet. Description: Antiplatelet activity in human platelet assessed as inhibition of ionomycin-induced platelet aggregation at 20 uM incubated for 5 mins prior to U-46619 challenge measured over 5 mins by […]. The conditions noted are these: in the assay text read “ionomycin challenge” for “U-46619 challenge”. The essentials: as §1

Experiment [3] deals with Platelet. In words: Antiplatelet activity in human platelet assessed as inhibition of CRP-XL-induced phosphotyrosine level incubated for 5 mins prior to CRP-XL challenge measured after 5 mins by immunodot blot analysis. In outline: (§2)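 Washed platelets from donor buffy coat in modified Tyrode-HEPES (pH 7.4, 2 mM Ca2+), pre-incubated 5 min with DMSO or compound. Flow cytometry: CRP-XL stimulation with FITC-PAC-1 for 15 min at room temperature, 10,000 events, PAC-1 mean fluorescence and % positive platelets. Phosphotyrosine: CRP-XL 5 μg/mL, SDS/EDTA (2%/1 mM final) lysates, immunodot blot with 4G10, HRP secondary, chemiluminescence.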

The test system of experiment [4] is Platelet. In words: Antiplatelet activity in human platelet assessed as inhibition of thrombin-induced platelet aggregation at 20 uM incubated for 5 mins prior to thrombin challenge measured over 5 mins by […]. The essentials: as §1
The test system of experiment [5] is Platelet. In words: Antiplatelet activity in human platelet assessed as inhibition of CRP-XL-induced activated Gp2b/3a expression incubated for 5 mins prior to CRP-XL challenge measured after 15 mins by flow cytometry. In outline:
as §2
In general terms: A flow cytometer gives signals particle by particle.

Experiment [6] concerns Platelet. In words: Antiplatelet activity in human platelet assessed as inhibition of U-46619-induced platelet aggregation at 20 uM incubated for 5 mins prior to U-46619 challenge measured over 5 mins by […]. The essentials: as §1
Experiment [7] has as its system Platelet. Description: Antiplatelet activity in human platelet assessed as inhibition of CRP-XL-induced platelet aggregation at 20 uM incubated for 5 mins prior to CRP-XL challenge measured over 5 mins by […]. In outline:
as §1

As usually defined, the IC50 is the midpoint of a concentration-inhibition curve. Turning to `O=C1CC2OCCC2=NN1` (configuration not stated), in experiment [1], the IC50 amounted to 70.6 µM.
Same read-out and setting: under `O=c1c(CO)ccnn1Cc1ccccc1` stands more than 100 µM.
The same measure, in the same setting: under `O=c1cc(CO)cnn1Cc1ccccc1` stands more than 100 µM; under `O=C1CC2OCCCC2=NN1` (configuration not stated), more than 100 µM.
The same measure, in the same setting: then `O=c1cc2c(n[nH]1)CCCO2`, with more than 100 µM.
Consider `CC(C)(C)[Si](OCc1cnn(Cc2ccccc2)c(=O)c1)(c1ccccc1)c1ccccc1`, for which the inhibition entry with Platelet [2], in the experiment with Platelet [4] and in the experiment with Platelet [6] was “inactive” in each case. Also, in the experiment on Platelet [3], the inhibition result is “Dose-dependent effect”. Moreover, the inhibition entry with Platelet [5] and in the experiment on Platelet [7] was “Active” throughout. Besides, the IC50 in experiment [1] is 0.55 µM.
As for `O=c1c(COCc2ccccc2)ccnn1Cc1ccccc1`, the IC50 in experiment [1] stood at 17.5 µM.
Still for that read-out and setting: then `O=c1c(CBr)ccnn1Cc1ccccc1`, with more than 100 µM.
On the same count and under the same terms, under `CC(C)(C)[Si](OCc1ccnn(Cc2ccccc2)c1=O)(c1ccccc1)c1ccccc1` stands 1.31 µM; under `O=c1cc(COCc2ccccc2)cnn1Cc1ccccc1`, 3.75 µM.
Still for that read-out and setting: under `O=c1cc(CBr)cnn1Cc1ccccc1` stands more than 100 µM.
